Data on 22 molecules can be found in ChEMBL document CHEMBL4665864, “Indole acrylonitriles as potential anti-hyperglycemic agents: Synthesis, α-glucosidase inhibitory activity and molecular docking studies” (Bioorg Med Chem, 2020).

A short description of the first test: Inhibition of Saccharomyces cerevisiae alpha-glucosidase using p-nitrophenyl-alpha-D-glucopyranoside as substrate preincubated with enzyme for 5 mins followed by substrate addition and measured after 30 mins by microplate reader analysis.
Settings: not given; call rule not given here
In short, it runs like this:
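Yeast enzyme solution 2.5 U mL-1 and p-NPG made up in 0.07 M phosphate buffer, pH 6.8. Enzyme, buffer and test compound preincubated 5 min at 37 °C, then 10 mM p-NPG stock added and incubated 30 min at 37 °C. Reaction stopped with 0.2 M Na2CO3, p-nitrophenol read at 405 nm. Percent inhibition taken against buffer-only control; IC50 from dose-response curves of compounds giving ≥50% inhibition.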
Broadly, the IC50 is the concentration at which inhibition is half-maximal. With `N#C/C(=C\c1cccc(OCc2ccccc2)c1)C(=O)c1c[nH]c2ccccc12`, the IC50 result is reported as “Not Active”. Same read-out and setting: for `COc1ccc(/C=C(\C#N)C(=O)c2c[nH]c3ccccc23)c(F)c1` the value was “Not Active”.

Regarding `N#C/C(=C\c1ccco1)C(=O)c1c[nH]c2ccccc12`, the IC50 entry is given as “Not Active”.

Consider `CN(C)c1ccc(/C=C(\C#N)C(=O)c2c[nH]c3ccccc23)cc1`, for which the IC50 result is given as “Not Active”. On the same count and under the same terms, for `N#C/C(=C\c1ccc2ccccc2c1)C(=O)c1c[nH]c2ccccc12` the value was “Not Active”; for `N#C/C(=C\c1ccncc1)C(=O)c1c[nH]c2ccccc12`, “Not Active”; for `N#C/C(=C\c1ccc(-c2ccccc2)cc1)C(=O)c1c[nH]c2ccccc12`, “Not Active”. Same read-out and setting: for `Cc1ccccc1/C=C(\C#N)C(=O)c1c[nH]c2ccccc12` the value was “Not Active”; for `N#C/C(=C\c1c(Cl)cccc1Cl)C(=O)c1c[nH]c2ccccc12`, “Not Active”; for `N#C/C(=C\c1cccnc1)C(=O)c1c[nH]c2ccccc12`, “Not Active”.

On to `N#C/C(=C\c1ccc(OCc2ccccc2)cc1)C(=O)c1c[nH]c2ccccc12`, for which the IC50 entry is given as “Not Active”.

For `N#C/C(=C\c1ccc(Cl)cc1)C(=O)c1c[nH]c2ccccc12`, the IC50 result is listed as “Not Active”. On the same count and under the same terms, with `N#C/C(=C\c1cc(Cl)cc(Cl)c1O)C(=O)c1c[nH]c2ccccc12` the entry was “Not Active”; with `N#C/C(=C\c1cccc([N+](=O)[O-])c1)C(=O)c1c[nH]c2ccccc12`, “Not Active”.

The same test, now with this note: read-out: IC50.
As for `N#C/C(=C\c1ccccc1OCc1ccccc1)C(=O)c1c[nH]c2ccccc12`, the IC50 is 1.19 µM. As to `COc1ccc(/C=C(\C#N)C(=O)c2c[nH]c3ccccc23)cc1OCc1ccccc1`, the IC50 was 1.02 µM. On the same count and under the same terms, with `N#C/C(=C\c1ccc2ccc3cccc4ccc1c2c34)C(=O)c1c[nH]c2ccccc12` the figure was 1.36 µM; with `COc1cccc(/C=C(\C#N)C(=O)c2c[nH]c3ccccc23)c1Cl`, 0.95 µM; with `N#C/C(=C\c1ccc([N+](=O)[O-])cc1)C(=O)c1c[nH]c2ccccc12`, 0.88 µM.

Regarding `N#C/C(=C\c1cccc2ccccc12)C(=O)c1c[nH]c2ccccc12`, the IC50 amounted to 0.6 µM. The same measure, in the same setting: with `COc1cc(/C=C(\C#N)C(=O)c2c[nH]c3ccccc23)cc(OC)c1Br` the figure was 0.53 µM. For `C[C@H]1O[C@H](O[C@H]2[C@H](O)[C@@H](O)[C@@H](O[C@H]3[C@H](O)[C@@H](O)C(O)O[C@@H]3CO)O[C@@H]2CO)[C@H](O)[C@@H](O)[C@@H]1N[C@H]1C=C(CO)[C@@H](O)[C@H](O)[C@H]1O` (some centres not stated) [ACARBOSE], the IC50 came out at 2.91 µM.
